Results from ChEMBL document CHEMBL1154369, “Betulin-derived compounds as inhibitors of alphavirus replication” (J Nat Prod, 2009).

Columns and labels:
Semliki Forest virus [1] = assay: Antiviral activity against SFV infected in BHK cells assessed as surviving virus fraction at 50 uM after 14 hrs by luciferase reporter gene assay; format: functional; set-up: scale not given here
[2] = Cytotoxicity against human HuH7 cells assessed as cell viability at 50 uM after 24 hrs
Semliki Forest virus [3] = assay: Antiviral activity against SFV infected in BHK cells after 14 hrs by luciferase reporter gene assay; format: functional, organism-based
Summary of the method: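 SFV-Rluc reporter virus from infectious cDNA clone; BHK-21 cells infected at low multiplicity (0.001 PFU/cell) and incubated 14 h, spanning over 2 infectious cycles. Serial dilutions of each derivative tested. Luciferase read-out as surviving virus fraction. IC50 from a sigmoidal dose-response fit; means ± SD, n = 6. 3′-Amino-3′-deoxyadenosine (20 µM) served as screen positive control.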

[4] = Cytotoxicity against human HuH7 cells assessed as cell viability at 500 uM after 24 hrs; format: cell-based, Huh-7; settings: read-out: Activity
Summary of the method: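 Huh-7 human hepatocellular carcinoma cells exposed 24 h to derivative at 500 µM in an extended cytotoxicity analysis. Viability measured as intracellular ATP content and reported as surviving fraction.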

Structure (SMILES)	Activity (Semliki Forest virus [1]) [%]	viability at 24 h, 50 µM [2] [%]	IC50 (Semliki Forest virus [3]; read-out: IC50) [µM]	IC50 (Semliki Forest virus [3]; read-out: pIC50 (converted)) [µM]	viability at 24 h, 500 µM [4] [%]
CC(C)[C@@]12CC[C@]3(CO)CC[C@]4(C)C(=C31)[C@H](C[C@@H]1[C@@]3(C)CC[C@H](O)C(C)(C)[C@@H]3CC[C@]14C)n1c(=O)n(-c3ccccc3)c(=O)n12	73	85	–	–	–
CC(C)[C@@]12CC[C@]3(COC(=O)C4CCCCC4)CC[C@]4(C)C(=C31)[C@H](C[C@@H]1[C@@]3(C)CC[C@H](OC(=O)C5CCCCC5)C(C)(C)[C@@H]3CC[C@]14C)n1c(=O)n(C)c(=O)n12	44	97	–	–	–
C=C(C)[C@@H]1CC[C@]2(COC(C)=O)CC[C@]3(C)[C@H](CC[C@@H]4[C@@]5(C)CC[C@H](OC(C)=O)C(C)(C)[C@@H]5CC[C@]43C)[C@@H]12 [BETULIN DIACETATE]	21	97	9.1	9.12	–
CCn1c(=O)n2n(c1=O)[C@]1(C(C)C)CC[C@]3(COC(C)=O)CC[C@]4(C)C(=C31)[C@@H]2C[C@@H]1[C@@]2(C)CC[C@H](OC(C)=O)C(C)(C)[C@@H]2CC[C@]14C	24	40	–	–	–
C=C(C)[C@@H]1CC[C@]2(/C=N/O)CC[C@]3(C)[C@H](CC[C@@H]4[C@@]5(C)CC[C@H](O)C(C)(C)[C@@H]5CC[C@]43C)[C@@H]12	55	82	–	–	–
CC(=O)OC[C@]12CCC(C(C)C)=C1[C@H]1CC[C@@H]3[C@@]4(C)CC[C@H](OC(C)=O)C(C)(C)[C@@H]4CC[C@@]3(C)[C@]1(C)CC2	15	87	43.2	42.7	> 80
CC(C)[C@@]12CC[C@]3(COC(=O)c4ccccc4)CC[C@]4(C)C(=C31)[C@H](C[C@@H]1[C@@]3(C)CC[C@H](OC(=O)c5ccccc5)C(C)(C)[C@@H]3CC[C@]14C)n1c(=O)n(-c3ccccc3)c(=O)n12	50	88	–	–	–
CC(=O)OC[C@]12CC[C@]3(C(C)C)O[C@]13[C@H]1CC[C@@H]3[C@@]4(C)CC[C@H](OC(C)=O)C(C)(C)[C@@H]4CC[C@@]3(C)[C@]1(C)CC2	16	92	13.3	11.5	> 80
COc1cccc(-n2c(=O)n3n(c2=O)[C@]2(C(C)C)CC[C@]4(COC(C)=O)CC[C@]5(C)C(=C42)[C@@H]3C[C@@H]2[C@@]3(C)CC[C@H](OC(C)=O)C(C)(C)[C@@H]3CC[C@]25C)c1	121	93	–	–	–
CC(C)C(=O)OC[C@]12CC[C@]3(C(C)C)C1=C1[C@H](C[C@@H]4[C@@]5(C)CC[C@H](OC(=O)C(C)C)C(C)(C)[C@@H]5CC[C@@]4(C)[C@]1(C)CC2)n1c(=O)n(C)c(=O)n13	24	106	–	–	> 80
C=C(C)[C@@H]1CC[C@]2(COC(=O)c3ccccc3NC(C)=O)CC[C@]3(C)[C@H](CC[C@@H]4[C@@]5(C)CC[C@H](O)C(C)(C)[C@@H]5CC[C@]43C)[C@@H]12	82	94	–	–	–
C=C(C)[C@@H]1CC[C@]2(C(=O)OC)CC[C@]3(C)[C@H](CC[C@@H]4[C@@]5(C)CC[C@H](O)C(C)(C)[C@@H]5CC[C@]43C)[C@@H]12 [METHYL BETULINATE]	68	1	–	–	–
C=C(C)[C@@H]1CC[C@]2(C(=O)OC)CC[C@]3(C)[C@H](CC[C@@H]4[C@@]5(C)CCC(=O)C(C)(C)[C@@H]5CC[C@]43C)[C@@H]12 [METHYL BETULONATE]	71	83	–	–	–
C=C(C)[C@@H]1CC[C@]2(C(=O)N[C@@H](CC(=O)OC)C(=O)OC)CC[C@]3(C)[C@H](CC[C@@H]4[C@@]5(C)CCC(=O)C(C)(C)[C@@H]5CC[C@]43C)[C@@H]12	40	30	–	–	–
CC(=O)OC[C@]12CC[C@]3(C(C)C)C1=C1[C@H](C[C@@H]4[C@@]5(C)CC[C@H](OC(C)=O)C(C)(C)[C@@H]5CC[C@@]4(C)[C@]1(C)CC2)n1c(=O)n(-c2ccc(F)cc2)c(=O)n13	64	95	–	–	–
C=C(C)[C@@H]1CC[C@]2(/C=N/O)CC[C@]3(C)[C@H](CC[C@@H]4[C@@]5(C)CC/C(=N\O)C(C)(C)[C@@H]5CC[C@]43C)[C@@H]12 [BETULIN-3,28-DIOXIME]	121	80	–	–	–
C=C(C)[C@@H]1CC[C@]2(COC(=O)CCC(C)=O)CC[C@]3(C)[C@H](CC[C@@H]4[C@@]5(C)CC[C@H](OC(=O)CCC(C)=O)C(C)(C)[C@@H]5CC[C@]43C)[C@@H]12	74	109	–	–	–

Structure (SMILES)	Activity (Semliki Forest virus [1]) [%]	viability at 24 h, 50 µM [2] [%]	IC50 (Semliki Forest virus [3]; read-out: IC50) [µM]	IC50 (Semliki Forest virus [3]; read-out: pIC50 (converted)) [µM]	viability at 24 h, 500 µM [4] [%]
CC(C)[C@@]12CC[C@]3(COC(=O)C4CCCCC4)CC[C@]4(C)C(=C31)[C@H](C[C@@H]1[C@@]3(C)CC[C@H](OC(=O)C5CCCCC5)C(C)(C)[C@@H]3CC[C@]14C)n1c(=O)n(C(C)(C)C)c(=O)n12	40	83	–	–	–
C=C(C)[C@@H]1CC[C@]2(C=O)CC[C@]3(C)[C@H](CC[C@@H]4[C@@]5(C)CC[C@H](O)C(C)(C)[C@@H]5CC[C@]43C)[C@@H]12 [BETULINALDEHYDE]	1	0	–	–	–
C=C(C)[C@@H]1CC[C@]2(COS(C)(=O)=O)CC[C@]3(C)[C@H](CC[C@@H]4[C@@]5(C)CC[C@H](OC(C)=O)C(C)(C)[C@@H]5CC[C@]43C)[C@@H]12	46	99	–	–	–
C=C(C)[C@@H]1CC[C@]2(COC(=O)COc3cc(C(C)C)ccc3C)CC[C@]3(C)[C@H](CC[C@@H]4[C@@]5(C)CC[C@H](O)C(C)(C)[C@@H]5CC[C@]43C)[C@@H]12	80	103	–	–	–
C=C(C)[C@@H]1CC[C@]2(COC(C)=O)CC[C@]3(C)[C@H](CC[C@@H]4[C@@]5(C)CC=CC(C)(C)[C@@H]5CC[C@]43C)[C@@H]12	98	95	–	–	–
C=C(C)[C@@H]1CC[C@]2(C#N)CC[C@]3(C)[C@H](CC[C@@H]4[C@@]5(C)CC[C@H](OC(C)=O)C(C)(C)[C@@H]5CC[C@]43C)[C@@H]12	60	69	–	–	–
C=C(C)[C@@H]1CC[C@]2(COC(=O)c3cccnc3)CC[C@]3(C)[C@H](CC[C@@H]4[C@@]5(C)CC[C@H](O)C(C)(C)[C@@H]5CC[C@]43C)[C@@H]12	43	94	–	–	–
CCC(=O)OC[C@]12CC[C@]3(C(C)C)C1=C1[C@H](C[C@@H]4[C@@]5(C)CC[C@H](OC(=O)CC)C(C)(C)[C@@H]5CC[C@@]4(C)[C@]1(C)CC2)n1c(=O)n(C)c(=O)n13	21	75	–	–	–
CC(C)[C@@]12CC[C@]3(COC(=O)c4ccccc4)CC[C@]4(C)C(=C31)[C@H](C[C@@H]1[C@@]3(C)CC[C@H](OC(=O)c5ccccc5)C(C)(C)[C@@H]3CC[C@]14C)n1c(=O)n(C)c(=O)n12	22	108	–	–	–
CC(=O)OC[C@]12CC[C@]3(C(C)C)C1=C1[C@H](C[C@@H]4[C@@]5(C)CC[C@H](OC(C)=O)C(C)(C)[C@@H]5CC[C@@]4(C)[C@]1(C)CC2)n1c(=O)n(-c2ccc4c(c2)CCC4)c(=O)n13	81	93	–	–	–
CCCC(=O)OC[C@]12CC[C@]3(C(C)C)C1=C1[C@H](C[C@@H]4[C@@]5(C)CC[C@H](OC(=O)CCC)C(C)(C)[C@@H]5CC[C@@]4(C)[C@]1(C)CC2)n1c(=O)n(C)c(=O)n13	18	93	30.1	30.2	–
C=C(C)[C@@H]1CC[C@]2(C#N)CC[C@]3(C)[C@H](CC[C@@H]4[C@@]5(C)CC/C(=N\OC(C)=O)C(C)(C)[C@@H]5CC[C@]43C)[C@@H]12	73	85	–	–	–
C=C(C)[C@@H]1CC[C@]2(COC(=O)/C=C/c3ccccc3)CC[C@]3(C)[C@H](CC[C@@H]4[C@@]5(C)CC[C@H](O)C(C)(C)[C@@H]5CC[C@]43C)[C@@H]12	111	96	–	–	–
C=C(C)[C@@H]1CC[C@]2(COC(=O)C3C(C=C(C)C)C3(C)C)CC[C@]3(C)[C@H](CC[C@@H]4[C@@]5(C)CC[C@H](O)C(C)(C)[C@@H]5CC[C@]43C)[C@@H]12 (some centres undefined)	95	90	–	–	–
C=C(C)[C@@H]1CC[C@]2(C(=O)Oc3ccc(C=O)cc3OC)CC[C@]3(C)[C@H](CC[C@@H]4[C@@]5(C)CCC(=O)C(C)(C)C5CC[C@]43C)[C@@H]12 (some centres undefined) [VANILLINYL BETULONATE]	43	89	–	–	–
C=C(C)[C@@H]1CC[C@]2(COC(=O)CBr)CC[C@]3(C)[C@H](CC[C@@H]4[C@@]5(C)CC[C@H](O)C(C)(C)[C@@H]5CC[C@]43C)[C@@H]12	125	11	–	–	–
C=C(C)[C@@H]1CC[C@]2(CO)CC[C@]3(C)[C@H](CC[C@@H]4[C@@]5(C)CC=CC(C)(C)[C@@H]5CC[C@]43C)[C@@H]12	121	85	–	–	–
